≈ marks a conversion by molar mass, not a printed value.
Legend:
[1] = test system: Candida albicans; assay: Antifungal activity against Candida albicans ATCC 44859 after 48 hrs by microdilution method; assay type: functional; details: ATCC 44859, 48 h
Method in brief: (§1)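 Yeasts held on Sabouraud dextrose agar. MIC by NCCLS M27-A broth microdilution in RPMI 1640 with L-glutamine, buffered with 0.165 M MOPS to pH 7.0. Compounds in DMSO (≤2% final), twofold dilutions 500–0.48. Final inoculum 5 × 10³ ± 0.2 cfu mL⁻¹. Incubated at 35 °C; absorbance at 540 nm read at 24 and 48 h. MIC is 80% growth inhibition versus control; run twice in duplicate.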

[2] = test system: Candida albicans; assay: Antifungal activity against Candida albicans ATCC 90028 after 24 hrs by microdilution method; assay type: functional; details: ATCC 90028, 24 h; method in brief: as §1
[3] = test system: Candida albicans; assay: Antifungal activity against Candida albicans ATCC 90028 after 48 hrs by microdilution method; assay type: functional; details: ATCC 90028, 48 h; method in brief: as §1
[4] = test system: Candida parapsilosis; assay: Antifungal activity against Candida parapsilosis ATCC 22019 after 24 hrs by microdilution method; assay type: functional; details: Lodderomyces parapsilosis, ATCC 22019, 24 h; method in brief: as §1
[5] = test system: Candida parapsilosis; assay: Antifungal activity against Candida parapsilosis ATCC 22019 after 48 hrs by microdilution method; assay type: functional; details: Lodderomyces parapsilosis, ATCC 22019, 48 h; method in brief: as §1
[6] = test system: Pichia kudriavzevii; assay: Antifungal activity against Candida krusei ATCC 6258 after 24 hrs by microdilution method; assay type: functional; details: ATCC 6258, 24 h; method in brief: as §1
[7] = test system: Pichia kudriavzevii; assay: Antifungal activity against Candida krusei ATCC 6258 after 48 hrs by microdilution method; assay type: functional; details: ATCC 6258, 48 h; method in brief: as §1
[8] = test system: Pichia kudriavzevii; assay: Antifungal activity against Candida krusei E28 after 24 hrs by microdilution method; assay type: functional; details: E28, 24 h; method in brief: as §1
[9] = test system: Pichia kudriavzevii; assay: Antifungal activity against Candida krusei E28 after 48 hrs by microdilution method; assay type: functional; details: E28, 48 h; method in brief: as §1
[10] = test system: Candida tropicalis; assay: Antifungal activity against Candida tropicalis 156 after 24 hrs by microdilution method; assay type: functional; details: Candida tropicalis, 156, 24 h; method in brief: as §1
[11] = test system: Candida tropicalis; assay: Antifungal activity against Candida tropicalis 156 after 48 hrs by microdilution method; assay type: functional; details: Candida tropicalis, 156, 48 h; method in brief: as §1
[12] = test system: Nakaseomyces glabratus; assay: Antifungal activity against Candida glabrata 20/I after 24 hrs by microdilution method; assay type: functional; method in brief: as §1
[13] = test system: Nakaseomyces glabratus; assay: Antifungal activity against Candida glabrata 20/I after 48 hrs by microdilution method; assay type: functional; method in brief: as §1
[14] = test system: Clavispora lusitaniae; assay: Antifungal activity against Candida lusitaniae 2446/I after 24 hrs by microdilution method; assay type: functional; method in brief: as §1
[15] = test system: Clavispora lusitaniae; assay: Antifungal activity against Candida lusitaniae 2446/I after 48 hrs by microdilution method; assay type: functional; method in brief: as §1
[16] = test system: Trichosporon beigelii; assay: Antifungal activity against Trichosporon beigelii 1188 after 24 hrs by microdilution method; assay type: functional; details: Trichosporon beigelii, 1188, 24 h; method in brief: as §1
[17] = test system: Trichosporon beigelii; assay: Antifungal activity against Trichosporon beigelii 1188 after 48 hrs by microdilution method; assay type: functional; details: Trichosporon beigelii, 1188, 48 h; method in brief: as §1
[18] = test system: Aspergillus fumigatus; assay: Antifungal activity against Aspergillus fumigatus 231 after 24 hrs by microdilution method; assay type: functional; details: Aspergillus fumigatus, 231, 24 h
Method in brief: (§2)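 Filamentous strains held on Sabouraud dextrose agar. NCCLS M27-A broth microdilution in RPMI 1640 with L-glutamine and 0.165 M MOPS, pH 7.0. DMSO diluent ≤2% final; twofold dilutions 500–0.48. Inoculum 5 × 10³ ± 0.2 cfu mL⁻¹ final.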

[19] = test system: Aspergillus fumigatus; assay: Antifungal activity against Aspergillus fumigatus 231 after 48 hrs by microdilution method; assay type: functional; details: Aspergillus fumigatus, 231, 48 h; method in brief: as §2
[20] = test system: Lichtheimia corymbifera; assay: Antifungal activity against Absidia corymbifera 272 after 24 hrs by microdilution method; assay type: functional; details: Lichtheimia corymbifera, 272, 24 h; method in brief: as §2
[21] = test system: Lichtheimia corymbifera; assay: Antifungal activity against Absidia corymbifera 272 after 48 hrs by microdilution method; assay type: functional; details: Lichtheimia corymbifera, 272, 48 h; method in brief: as §2
[22] = test system: Trichophyton mentagrophytes; assay: Antifungal activity against Trichophyton mentagrophytes 445 after 72 hrs by microdilution method; assay type: functional; details: Trichophyton mentagrophytes, 445, 72 h
Method in brief: (§3)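 Dermatophyte held on Sabouraud dextrose agar. M27-A microdilution in MOPS-buffered (0.165 M, pH 7.0) RPMI 1640 with L-glutamine. DMSO ≤2% final; twofold dilutions 500–0.48. Inoculum 5 × 10³ ± 0.2 cfu mL⁻¹ final. Incubated at 35 °C; MIC read visually at 72 and 120 h as 80% inhibition of control growth; determined twice in duplicate.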

[23] = test system: Trichophyton mentagrophytes; assay: Antifungal activity against Trichophyton mentagrophytes 445 after 120 hrs by microdilution method; assay type: functional; details: Trichophyton mentagrophytes, 445, 120 h; method in brief: as §3
[24] = test system: L1210; assay: Cytostatic activity against mouse L1210 cells after 72 hrs by XTT assay; assay type: functional, cell-based; details: l1210
Method in brief: (§4)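 Leukemia cells (L1210 ATCC CCL 219, CCRF-CEM ATCC CCL 119, HL-60 ATCC CCL 240) grown in 24-well plates in RPMI 1640 with fetal calf serum. Growth assessed 72 h after drug addition. Viability measured by XTT spectrophotometric assay; potency given as IC50.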

[25] = test system: HL-60; assay: Cytostatic activity against human HL60 cells after 72 hrs by XTT assay; assay type: functional, cell-based; details: hl-60; method in brief: as §4
[26] = test system: CCRF-CEM; assay: Cytostatic activity against human CCRF-CEM cells after 72 hrs by XTT assay; assay type: functional, cell-based; method in brief: as §4
[27] = test system: Candida albicans; assay: Antifungal activity against Candida albicans ATCC 44859 after 24 hrs by microdilution method; assay type: functional; details: ATCC 44859, 24 h; method in brief: as §1
[28] = test system: HeLa S3; assay: Cytostatic activity against human HeLaS3 cells after 48 hrs by XTT assay

SMILES	MIC80 [1] [µM]	MIC80 [2] [µM]	MIC80 [3] [µM]	MIC80 [4] [µM]	MIC80 [5] [µM]	MIC80 [6] [µM]	MIC80 [7] [µM]	MIC80 [8] [µM]	MIC80 [9] [µM]	MIC80 [10] [µM]	MIC80 [11] [µM]	MIC80 [12] [µM]	MIC80 [13] [µM]	MIC80 [14] [µM]	MIC80 [15] [µM]	MIC80 [16] [µM]	MIC80 [17] [µM]	MIC80 [18] [µM]	MIC80 [19] [µM]	MIC80 [20] [µM]	further results
CCOCC1C=C(c2ccc(Br)cc2)C(=O)O1 (stereo unspecified)	62.5 (≈ 18.6 µg/mL)	125 (≈ 37.1 µg/mL)	125 (≈ 37.1 µg/mL)	125 (≈ 37.1 µg/mL)	250 (≈ 74.3 µg/mL)	250 (≈ 74.3 µg/mL)	250 (≈ 74.3 µg/mL)	250 (≈ 74.3 µg/mL)	250 (≈ 74.3 µg/mL)	250 (≈ 74.3 µg/mL)	250 (≈ 74.3 µg/mL)	62.5 (≈ 18.6 µg/mL)	62.5 (≈ 18.6 µg/mL)	125 (≈ 37.1 µg/mL)	250 (≈ 74.3 µg/mL)	125 (≈ 37.1 µg/mL)	250 (≈ 74.3 µg/mL)	62.5 (≈ 18.6 µg/mL)	125 (≈ 37.1 µg/mL)	125 (≈ 37.1 µg/mL)	MIC80 [21]: 125 µM (≈ 37.1 µg/mL); MIC80 [22]: 15.6 µM (≈ 4.64 µg/mL); MIC80 [23]: 15.6 µM (≈ 4.64 µg/mL); IC50 [24]: Not Active; IC50 [25]: Not Active; IC50 ([26]; Homo sapiens, CCRF-CEM, 72 h, read-out: IC50): 9.82 µM; MIC80 [27]: 31.2 µM (≈ 9.29 µg/mL); IC50 ([28]; Homo sapiens, HeLa S3, 48 h, read-out: IC50): 1.94 µM
O=C1OCC=C1c1ccc(Br)cc1	250 (≈ 59.8 µg/mL)	500 (≈ 120 µg/mL)	500 (≈ 120 µg/mL)	250 (≈ 59.8 µg/mL)	500 (≈ 120 µg/mL)	250 (≈ 59.8 µg/mL)	500 (≈ 120 µg/mL)	250 (≈ 59.8 µg/mL)	500 (≈ 120 µg/mL)	250 (≈ 59.8 µg/mL)	500 (≈ 120 µg/mL)	500 (≈ 120 µg/mL)	500 (≈ 120 µg/mL)	500 (≈ 120 µg/mL)	500 (≈ 120 µg/mL)	250 (≈ 59.8 µg/mL)	500 (≈ 120 µg/mL)	250 (≈ 59.8 µg/mL)	500 (≈ 120 µg/mL)	500 (≈ 120 µg/mL)	MIC80 [21]: 500 µM (≈ 120 µg/mL); MIC80 [22]: 250 µM (≈ 59.8 µg/mL); MIC80 [23]: 250 µM (≈ 59.8 µg/mL); IC50 [24]: Not Active; IC50 [25]: Not Active; IC50 ([26]; ccrf-cem): Not Active; MIC80 [27]: 250 µM (≈ 59.8 µg/mL); IC50 ([28]; hela s3): Not Active

Source: ChEMBL document CHEMBL1157589, “Antifungal 3,5-disubstituted furanones: From 5-acyloxymethyl to 5-alkylidene derivatives” (Bioorg Med Chem, 2010)
